# Assay outcomes deposited in PubChem BioAssay by The Scripps Research Institute Molecular Screening Center.
# Shown are actives, neighbours in structure and some others; about 3.3% of the full set was active somewhere.
# rCAG binder-1: binds r(CAG) RNA repeats | r(CAG) RNA repeat, TO-PRO-1 dye displacement fluorescence | inhibition, % at 3 µM | actives 1.3% (n = 370,000) | AID 651821;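 active = inhibition above the plate cutoff, the mean of all test compounds on that plate plus 3 SD, cut at about 35% in these data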;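 note: 0% = DMSO alone and 100% = 100 µM mitoxantrone as full dye displacement; higher means more dye released from RNA so lower well fluorescence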
# ABHD4 inh: inhibitors of mouse ABHD4; purified mABHD4, FP-Rh probe fluorescence polarization; actives 0.54% (n = 370,000); inhibition, % at 8.92 µM;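 active = inhibition exceeding the mean over every tested compound plus 3 SD, cut at about 30% in these data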;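 note: 0% = plate median of compound wells and 100% = S159A mutant with DMSO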
#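 Test system: mouse ABHD4 enzyme, wild type. Reagent: FP-Rh fluorescent activity-based probe, added after compound pre-incubation. Timing: pre-incubation 45 min, probe exposure 60 min, at 25 °C. Technique: FP readout, ex 525 nm / em 598 nm. Benchmarks: high control S159A mutant with DMSO, low control median of compound wells.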
# SIAE inh: inhibitors of human sialic acid acetylesterase SIAE | inhibition, % at 9.66 µM | Q9HAT2 | actives 0.69% (n = 370,000) | SIAE FP-Rh probe binding, fluorescence polarization;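 active = inhibition above a cutoff: mean of compounds within the control limits plus 3 SD of those, cut at about 17% in these data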;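 note: 0% = plate median of compound wells and 100% = probe without SIAE protein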
# Target sequence (Q9HAT2 whole entry, looked up): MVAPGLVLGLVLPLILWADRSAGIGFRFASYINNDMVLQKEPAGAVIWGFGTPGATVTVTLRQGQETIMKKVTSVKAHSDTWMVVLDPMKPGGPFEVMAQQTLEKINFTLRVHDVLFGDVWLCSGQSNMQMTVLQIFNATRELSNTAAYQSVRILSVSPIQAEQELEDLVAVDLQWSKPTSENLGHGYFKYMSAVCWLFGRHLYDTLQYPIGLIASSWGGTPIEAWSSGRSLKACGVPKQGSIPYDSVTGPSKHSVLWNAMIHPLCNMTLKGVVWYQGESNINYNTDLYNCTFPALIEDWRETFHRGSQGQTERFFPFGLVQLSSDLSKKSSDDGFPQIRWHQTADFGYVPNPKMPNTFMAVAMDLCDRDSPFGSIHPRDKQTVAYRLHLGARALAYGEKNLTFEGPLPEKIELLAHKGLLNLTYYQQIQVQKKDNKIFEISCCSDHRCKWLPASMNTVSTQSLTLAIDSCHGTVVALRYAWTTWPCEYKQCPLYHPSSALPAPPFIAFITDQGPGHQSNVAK
# TCR-CD3 inh: human TCR-CD3 binding inhibition; TAMRA-labeled TCR probe fluorescence, biochemical; inhibition, % at 9.4 µM; actives 0.37% (n = 360,000); in the data active = inhibition above about 19%;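 note: recombinant mutant TCR 2C K166C tagged with TAMRA read by polarization; 0% = receptor in buffer alone and 100% = receptor with positive control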
# PRMT1 FP inh: PRMT1 (human) inhibition, primary screen; inhibition, % at 2.79 µM; Q99873; recombinant PRMT1, activity-based probe fluorescence polarization; actives 1.3% (n = 370,000); AID 652257;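 active = inhibition above about 21% made by adding two undisclosed values, limit read from the data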
# rCAG bind conf: r(CAG) RNA repeat binding, confirmation. shares compounds with rCAG binder-1. TO-PRO-1 dye displacement fluorescence. inhibition, % at 3 µM. actives 70% (n = 4,300);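 active = inhibition above a per-plate cutoff, the mean inhibition of sample wells plus 3 SD, cut at about 35% in these data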;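 note: loss of TO-PRO-1 fluorescence as compound displaces dye from 1x1 AA loop RNA; 0% = DMSO only wells and 100% = 100 µM mitoxantrone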
# DNA CAG counter: DNA CAG dye complex inhibition counter-screen | shares compounds with rCAG binder-1 | d(CAG) DNA oligo TO-PRO-1 dye displacement, fluorescence | inhibition, % at 3 µM | actives 94% (n = 4,300) | AID 652068;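 active = inhibition above its plate's cutoff, the mean test-well inhibition plus 3 SD, cut at about 4.8% in these data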;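 note: 0% = DNA dye mix with DMSO and 100% = 100 µM mitoxantrone; hits displace the dye from DNA and so lower well fluorescence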
# dCAG dye DR: disrupts DNA CAG TO-PRO-1 complex in dose response; shares compounds with rCAG binder-1; DNA CAG/GTC duplex TO-PRO-1 dye displacement fluorescence; IC50, µM; actives 20% (n = 250); AID 686960; in the data active = IC50 below about 10 µM
# dCAG TOPRO ctr: counter-screen for rCAG binders: DNA CAG TO-PRO-1 complex inhibitors, late stage; shares compounds with rCAG binder-1; d(CAG) DNA duplex TO-PRO-1 dye displacement, fluorescence; IC50, µM; actives 80% (n = 30)
# rCAG binder-2: r(CAG) repeat RNA binding, TO-PRO-1 displacement. actives 100% (n = 30). r(CAG) RNA TO-PRO-1 dye displacement, fluorescence. AID 720651. IC50, µM. shares compounds with rCAG binder-1
# The depositor's hits bear a star; i = inactive; x = not tested or not shown. Unless noted, the rule behind the calls is not given here.
SMILES,rCAG binder-1,ABHD4 inh,SIAE inh,TCR-CD3 inh,PRMT1 FP inh,rCAG bind conf,DNA CAG counter,others
COc1ccc(N2C(=O)CC(N3CCN(c4ccccc4)CC3)C2=O)cc1 (stereo unspecified),-2,-2,-1,0,7,x,x,
C=CCN1C(=O)C(CC(=O)O)SC1=Nc1ccc(N=Nc2ccccc2)cc1 (stereo unspecified),55*,3,10,-3,-1,37*,8.8*,
CCOC(=O)C(NC(=O)CC(C)C)(Nc1sc(C)c(CC)c1C#N)C(F)(F)F (stereo unspecified),-6,-8,0,4,-2,x,x,
CCC(C)[C@H](NC(=O)Nc1ccc(C)cc1C)C(=O)O (stereo partly specified),64*,2,3,-1,0,-1,-2,
C=CCN1C(=O)/C(=C/c2ccc(OC(C)=O)c(OCC)c2[N+](=O)[O-])SC1=S,80*,-27,1,-36,10,42*,12*,
COc1ccc(-c2nc3cnccn3c2Nc2ccc(C)cc2)cc1,4,14,8,-5,1,x,x,
CCn1c(SCC(=O)c2ccc(-c3ccccc3)cc2)nnc1-c1ccc(C(C)(C)C)cc1,9,7,2,x,1,x,x,
COc1cc(NS(=O)(=O)c2ccc(NC(=S)NC(=O)C(C)(C)C)cc2)nc(OC)n1,10,1,3,3,0,x,x,
CCOC(=O)c1ccccc1NC(=O)c1ccc2c(SCC(=O)O)c3c(nc2c1)CCCC3,46*,-5,-29,5,-2,74*,30*,dCAG dye DR=7.1*;dCAG TOPRO ctr=5.5*;rCAG binder-2=3*
Cc1ccc(C(=O)N/C(=C/c2cn(-c3ccccc3)nc2-c2ccccc2)C(=O)O)cc1,52*,4,-3,-12,7,45*,12*,
COc1ccc(-n2c(NC(=O)c3ccco3)c(C#N)c3nc4ccccc4nc32)cc1,53*,9,1,2,15,43*,13*,
CCc1nnc(NS(=O)(=O)c2ccc(NC(=O)COc3ccc(Cl)c(C)c3)cc2)s1,78*,-33,-4,-3,2,70*,32*,dCAG dye DR=i;dCAG TOPRO ctr=3.5*;rCAG binder-2=1.3*
COc1ccccc1-n1c(SCC(=O)NC(C)(C)C)nc(O)cc1=O,11,4,1,-3,5,x,x,
O=C1C(=Cc2cn(-c3ccccc3)nc2-c2ccc(OCc3ccc(Cl)cc3)cc2)SC(=S)N1CCS(=O)(=O)O,68*,-84,-65,2,14,58*,43*,
Cc1ccc(S(=O)(=O)Oc2ccccc2/C=N/Nc2ccc(C(=O)O)cc2)cc1,50*,11,5,8,3,29,6.1*,
COc1cccc(/C=N/Nc2snc(SC)c2C#N)c1,47*,15,12,-7,13,36*,15*,
CCOC(=O)[C@]12CCCC=C1N(CCCOC)C(=O)[C@@H]2CC(=O)N1CCCCC1,2,2,-3,x,1,x,x,
C/C(=N\N=C(/N)SC1CC(=O)N(c2ccc(Br)cc2)C1=O)c1cccs1 (stereo unspecified),47*,-49,-29,3,1,77*,35*,
CCOC(=O)c1c(NC(=O)CSc2ccccc2C(=O)O)sc(C)c1C,40*,2,-11,6,1,41*,13*,
COC(=O)c1ccc(Cl)c(NC(=O)CSc2nnc(-c3ccncc3)o2)c1,1,6,-4,4,-2,x,x,
CC(=O)Nc1cccc(C(=O)/C=C/c2ccc(F)cc2)c1,0,-12,6,-2,2,x,x,
Cc1ccc(NC(=O)CN2C(=O)N/C(=C/c3ccc(C)s3)C2=O)cc1,6,0,-11,5,4,x,x,
CCOc1ccc(-n2c(SCC(=O)Nc3ccc(S(=O)(=O)Nc4cc(C)nc(C)n4)cc3)nnc2-c2ccc(C)cc2)cc1,52*,-29,-11,x,-2,58*,18*,
COC(=O)[C@H]1C[C@@]2(n3ccc4ccccc43)c3ccccc3N(S(=O)(=O)c3ccccc3)[C@H]2N1C(=O)CNC1CCCCC1,7,16,-5,x,2,x,x,
CC(C)(C)N(Cc1cn(Cc2ccccc2)nn1)S(=O)(=O)c1ccc(N2CCCC2)cc1Br,11,-4,4,x,-3,x,x,
SMILES,rCAG binder-1,ABHD4 inh,SIAE inh,TCR-CD3 inh,PRMT1 FP inh,rCAG bind conf,DNA CAG counter,others
O=C(O)CC(Cc1ccc(Cl)cc1)C(=O)Nc1cc(Cl)ccc1Cl (stereo unspecified),40*,-9,-8,-5,-7,27,4,
O=C(COc1ccc2c(-c3ccccc3)cc(=O)oc2c1)NC(Cc1c[nH]c2ccccc12)C(=O)O (stereo unspecified),54*,1,6,2,2,49*,12*,
Cc1cccc2sc(NC(=O)CCn3cccc3)nc12,4,-5,-6,-7,5,x,x,
O=C(O)COc1ccccc1/C=C1\SC(=S)N(NC(=O)c2ccccc2O)C1=O,61*,-138,-26,-11,17,42*,10*,
Cc1cccc2sc(NNC(=O)c3ccc(S(=O)(=O)N4CCc5ccccc5C4)cc3)nc12,54*,5,13,5,-5,59*,30*,
COc1ccc(CNCC#Cc2ccccc2)c(OC)c1,5,-5,2,x,0,x,x,
O=C1c2cccc3c(N4CCCCC4)ccc(c23)C(=O)N1c1ccccn1,-14,-6,4,8,8,x,x,
O=[N+]([O-])c1ccc(N/N=C/c2c[nH]c3ccccc23)cc1,56*,10,8,-17,15,26,20*,
Cc1cccc(NC(=O)c2sc3nc4c(c(-c5cccs5)c3c2N)CN(C)CC4)c1,7,12,4,3,14,x,x,
CCOC(=O)N1CCC2(CC1)C(C#N)=C(N)Oc1c2c(C)nn1-c1cccc(Cl)c1,36*,18,5,5,6,31,16*,
CC(=O)Nc1ccc(/C=C/COC(C)=O)cc1C,x,0,-4,x,-1,x,x,
COc1cc(/C=C2\SC(=S)N(C(C(=O)O)c3ccccc3)C2=O)cc(OC)c1OC (stereo unspecified),56*,-3,-7,-5,16,64*,24*,
Cc1nc(CSc2nsc(/C=C/N(C)C)c2C#N)cs1,57*,7,2,-19,-2,25,13*,
